Assay results reported in the M2OR odorant receptor database.
Positions count from the first letter of the chain named.

Tests used:
Details in all cases: stereoisomer not certain
OR52N4 (Homo sapiens) = molecular target: T1, OR52N4 (Homo sapiens) (UniProt Q8NGI2)
T1 sequence (whole entry): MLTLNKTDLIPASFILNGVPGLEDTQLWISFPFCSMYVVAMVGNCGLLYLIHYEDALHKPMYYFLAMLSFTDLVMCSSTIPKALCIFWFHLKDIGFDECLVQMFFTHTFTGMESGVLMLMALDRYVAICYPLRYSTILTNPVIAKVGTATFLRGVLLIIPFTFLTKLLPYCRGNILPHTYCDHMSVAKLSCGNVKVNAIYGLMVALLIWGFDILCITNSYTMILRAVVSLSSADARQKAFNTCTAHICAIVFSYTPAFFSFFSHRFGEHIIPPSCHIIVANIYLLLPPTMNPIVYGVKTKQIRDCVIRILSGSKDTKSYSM
How it was run: (§1)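 Assay methods differ from source to source, frequently being transient luciferase assays in mammalian cell lines. For each receptor–molecule pair, the label responsive (active) applies when the original authors judged the measured signal statistically different from baseline, and non-responsive (inactive) applies otherwise.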

OR52N5 (Homo sapiens) = molecular target: T2, OR52N5 (Homo sapiens) (UniProt Q8NH56)
T2 sequence (whole entry): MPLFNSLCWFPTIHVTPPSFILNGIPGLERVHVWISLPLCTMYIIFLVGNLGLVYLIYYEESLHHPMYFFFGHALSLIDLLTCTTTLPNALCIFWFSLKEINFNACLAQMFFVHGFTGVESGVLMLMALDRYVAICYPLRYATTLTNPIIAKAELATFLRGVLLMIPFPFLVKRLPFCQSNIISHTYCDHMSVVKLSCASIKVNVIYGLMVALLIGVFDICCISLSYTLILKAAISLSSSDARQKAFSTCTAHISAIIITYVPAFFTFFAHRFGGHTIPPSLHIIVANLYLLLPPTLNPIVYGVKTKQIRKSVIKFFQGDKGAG
How it was run: as §1

OR52R1 (Homo sapiens) = molecular target: T3, OR52R1 (Homo sapiens) (UniProt Q8NGF1)
T3 sequence (whole entry): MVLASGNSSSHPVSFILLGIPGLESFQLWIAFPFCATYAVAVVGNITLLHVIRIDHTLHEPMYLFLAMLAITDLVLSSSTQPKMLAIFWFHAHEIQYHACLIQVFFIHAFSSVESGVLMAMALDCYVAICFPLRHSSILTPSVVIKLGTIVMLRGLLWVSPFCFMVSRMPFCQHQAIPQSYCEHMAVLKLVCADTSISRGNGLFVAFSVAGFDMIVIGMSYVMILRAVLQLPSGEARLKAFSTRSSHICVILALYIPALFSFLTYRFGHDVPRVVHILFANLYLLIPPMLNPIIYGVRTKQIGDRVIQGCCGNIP
How it was run: as §1

OR52W1 (Homo sapiens) = molecular target: T4, OR52W1 (Homo sapiens) (UniProt Q6IF63)
T4 sequence (whole entry): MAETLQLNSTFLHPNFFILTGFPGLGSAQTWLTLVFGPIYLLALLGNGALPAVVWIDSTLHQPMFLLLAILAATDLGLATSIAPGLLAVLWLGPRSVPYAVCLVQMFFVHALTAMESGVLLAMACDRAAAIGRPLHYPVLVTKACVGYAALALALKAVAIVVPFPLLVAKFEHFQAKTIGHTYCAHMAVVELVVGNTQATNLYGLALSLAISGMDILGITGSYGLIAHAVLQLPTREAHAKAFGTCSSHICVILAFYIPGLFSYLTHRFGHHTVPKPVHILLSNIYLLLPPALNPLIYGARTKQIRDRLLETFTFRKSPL
How it was run: as §1

OR56A1 (Homo sapiens) = molecular target: T5, OR56A1 (Homo sapiens) (UniProt Q8NGH5)
T5 sequence (whole entry): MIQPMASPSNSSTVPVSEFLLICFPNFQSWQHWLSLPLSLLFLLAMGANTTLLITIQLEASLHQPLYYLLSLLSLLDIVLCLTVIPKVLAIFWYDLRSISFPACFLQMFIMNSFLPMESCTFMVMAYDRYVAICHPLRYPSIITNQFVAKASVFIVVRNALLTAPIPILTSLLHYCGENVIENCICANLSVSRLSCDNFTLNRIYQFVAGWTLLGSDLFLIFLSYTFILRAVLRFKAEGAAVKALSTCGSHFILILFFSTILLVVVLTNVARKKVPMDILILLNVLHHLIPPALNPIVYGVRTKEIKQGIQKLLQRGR
How it was run: as §1

OR56A3 (Homo sapiens) = molecular target: T6, OR56A3 (Homo sapiens) (UniProt Q8NH54)
T6 sequence (whole entry): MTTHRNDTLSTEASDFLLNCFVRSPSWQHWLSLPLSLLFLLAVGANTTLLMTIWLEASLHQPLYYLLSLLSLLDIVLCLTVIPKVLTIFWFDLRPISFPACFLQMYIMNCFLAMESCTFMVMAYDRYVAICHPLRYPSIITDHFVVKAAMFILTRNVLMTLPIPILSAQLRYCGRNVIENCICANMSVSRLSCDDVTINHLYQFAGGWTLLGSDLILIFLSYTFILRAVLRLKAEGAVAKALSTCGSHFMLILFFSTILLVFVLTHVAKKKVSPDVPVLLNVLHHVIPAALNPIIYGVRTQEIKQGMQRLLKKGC
How it was run: as §1

OR56A5 (Homo sapiens) = molecular target: T7, OR56A5 (Homo sapiens) (UniProt P0C7T3)
T7 sequence (whole entry): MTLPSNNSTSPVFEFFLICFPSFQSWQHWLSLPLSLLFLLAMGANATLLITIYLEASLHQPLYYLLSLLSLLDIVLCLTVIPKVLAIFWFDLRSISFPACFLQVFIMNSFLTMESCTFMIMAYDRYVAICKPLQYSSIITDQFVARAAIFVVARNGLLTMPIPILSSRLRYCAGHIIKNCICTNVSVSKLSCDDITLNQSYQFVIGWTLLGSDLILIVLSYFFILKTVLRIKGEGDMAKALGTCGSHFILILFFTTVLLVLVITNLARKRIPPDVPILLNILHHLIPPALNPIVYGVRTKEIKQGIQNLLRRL
How it was run: as §1

OR56B1 (Homo sapiens) = molecular target: T8, OR56B1 (Homo sapiens) (UniProt Q8NGI3)
T8 sequence (whole entry): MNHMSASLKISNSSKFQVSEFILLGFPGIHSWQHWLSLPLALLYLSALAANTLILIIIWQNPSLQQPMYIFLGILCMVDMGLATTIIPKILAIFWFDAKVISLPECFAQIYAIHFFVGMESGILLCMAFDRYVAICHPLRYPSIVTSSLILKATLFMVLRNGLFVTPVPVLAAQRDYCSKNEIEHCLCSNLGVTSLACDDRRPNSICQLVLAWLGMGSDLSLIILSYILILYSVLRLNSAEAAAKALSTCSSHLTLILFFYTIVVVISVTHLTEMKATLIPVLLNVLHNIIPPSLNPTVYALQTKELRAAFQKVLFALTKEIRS
How it was run: as §1

OR56B4 (Homo sapiens) = molecular target: T9, OR56B4 (Homo sapiens) (UniProt Q8NH76)
T9 sequence (whole entry): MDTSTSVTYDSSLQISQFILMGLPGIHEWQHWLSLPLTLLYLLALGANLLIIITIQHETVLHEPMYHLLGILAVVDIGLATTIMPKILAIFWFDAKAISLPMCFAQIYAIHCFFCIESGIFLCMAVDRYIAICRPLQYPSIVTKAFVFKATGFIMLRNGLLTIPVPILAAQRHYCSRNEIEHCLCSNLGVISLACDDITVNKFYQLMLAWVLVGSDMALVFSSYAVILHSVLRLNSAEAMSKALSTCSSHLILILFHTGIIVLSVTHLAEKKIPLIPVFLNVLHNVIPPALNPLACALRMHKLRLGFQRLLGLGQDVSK
How it was run: as §1

OR5A1 (Homo sapiens) = molecular target: T10, OR5A1 (Homo sapiens) (UniProt Q8NGJ0)
T10 sequence (whole entry): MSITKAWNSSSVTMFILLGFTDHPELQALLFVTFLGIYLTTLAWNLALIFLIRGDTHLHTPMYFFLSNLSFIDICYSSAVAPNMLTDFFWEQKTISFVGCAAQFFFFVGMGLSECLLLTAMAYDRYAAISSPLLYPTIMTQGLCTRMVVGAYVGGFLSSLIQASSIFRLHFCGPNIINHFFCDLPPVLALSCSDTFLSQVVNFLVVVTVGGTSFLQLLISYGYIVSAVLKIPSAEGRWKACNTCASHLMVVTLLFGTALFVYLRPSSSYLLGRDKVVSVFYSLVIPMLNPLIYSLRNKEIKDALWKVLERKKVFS
How it was run: as §1

OR5A1 D183N = system: T11, OR5A1 D183N
T11 sequence (whole entry): T10 sequence (whole entry) with D183N
How it was run: as §1

OR5A2 (Homo sapiens) = molecular target: T12, OR5A2 (Homo sapiens) (UniProt Q8NGI9)
T12 sequence (whole entry): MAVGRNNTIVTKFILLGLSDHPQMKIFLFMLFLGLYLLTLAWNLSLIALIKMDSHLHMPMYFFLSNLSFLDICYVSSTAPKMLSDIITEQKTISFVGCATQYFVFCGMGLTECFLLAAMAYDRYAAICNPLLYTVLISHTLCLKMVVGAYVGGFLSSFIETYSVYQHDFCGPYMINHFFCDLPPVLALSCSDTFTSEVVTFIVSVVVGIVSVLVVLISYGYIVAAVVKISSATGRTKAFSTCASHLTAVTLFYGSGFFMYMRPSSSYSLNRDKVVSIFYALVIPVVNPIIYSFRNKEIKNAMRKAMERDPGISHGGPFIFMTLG
How it was run: as §1

OR5AC2 (Homo sapiens) = molecular target: T13, OR5AC2 (Homo sapiens) (UniProt Q9NZP5)
T13 sequence (whole entry): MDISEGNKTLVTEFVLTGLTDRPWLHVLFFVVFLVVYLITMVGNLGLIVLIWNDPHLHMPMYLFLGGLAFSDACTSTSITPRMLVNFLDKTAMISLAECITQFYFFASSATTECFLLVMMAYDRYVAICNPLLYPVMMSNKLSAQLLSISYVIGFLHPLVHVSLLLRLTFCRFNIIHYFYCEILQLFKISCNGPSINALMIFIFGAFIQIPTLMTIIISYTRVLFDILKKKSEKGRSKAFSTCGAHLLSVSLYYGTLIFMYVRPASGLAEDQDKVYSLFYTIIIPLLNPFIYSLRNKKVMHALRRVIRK
How it was run: as §1

OR5AK2 (Homo sapiens) = molecular target: T14, OR5AK2 (Homo sapiens) (UniProt Q8NH90)
T14 sequence (whole entry): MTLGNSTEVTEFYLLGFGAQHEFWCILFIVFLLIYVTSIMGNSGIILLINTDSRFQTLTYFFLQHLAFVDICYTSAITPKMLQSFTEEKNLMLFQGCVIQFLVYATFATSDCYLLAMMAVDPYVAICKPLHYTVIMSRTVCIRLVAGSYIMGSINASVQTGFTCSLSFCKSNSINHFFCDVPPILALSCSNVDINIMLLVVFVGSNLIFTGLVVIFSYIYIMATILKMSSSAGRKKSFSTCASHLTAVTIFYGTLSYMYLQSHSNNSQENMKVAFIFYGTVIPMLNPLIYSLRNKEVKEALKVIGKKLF
How it was run: as §1

OR5AN1 (Homo sapiens) = molecular target: T15, OR5AN1 (Homo sapiens) (UniProt Q8NGI8)
T15 sequence (whole entry): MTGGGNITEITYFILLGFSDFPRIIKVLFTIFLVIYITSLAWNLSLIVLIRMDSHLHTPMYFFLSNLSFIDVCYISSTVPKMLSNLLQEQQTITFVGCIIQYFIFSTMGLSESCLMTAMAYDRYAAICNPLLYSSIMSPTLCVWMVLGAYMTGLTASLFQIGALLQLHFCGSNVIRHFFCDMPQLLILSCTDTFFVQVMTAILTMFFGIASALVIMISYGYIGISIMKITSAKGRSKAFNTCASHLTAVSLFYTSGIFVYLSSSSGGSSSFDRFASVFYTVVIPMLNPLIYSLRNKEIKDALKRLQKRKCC
How it was run: as §1

OR5AP2 (Homo sapiens) = molecular target: T16, OR5AP2 (Homo sapiens) (UniProt Q8NGF4)
T16 sequence (whole entry): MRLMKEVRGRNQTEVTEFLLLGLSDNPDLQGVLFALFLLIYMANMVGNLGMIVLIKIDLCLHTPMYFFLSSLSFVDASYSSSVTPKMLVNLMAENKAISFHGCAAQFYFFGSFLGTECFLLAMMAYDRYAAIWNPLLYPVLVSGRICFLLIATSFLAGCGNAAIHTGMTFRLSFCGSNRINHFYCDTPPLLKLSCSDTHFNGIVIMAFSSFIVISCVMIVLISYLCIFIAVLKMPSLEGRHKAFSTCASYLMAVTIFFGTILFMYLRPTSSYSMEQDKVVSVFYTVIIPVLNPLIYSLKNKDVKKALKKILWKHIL
How it was run: as §1

OR52Z1P (Homo sapiens) = OR52Z1P (Homo sapiens) (UniProt P0C646)
Sequence of OR52Z1P (Homo sapiens) (P0C646 whole entry): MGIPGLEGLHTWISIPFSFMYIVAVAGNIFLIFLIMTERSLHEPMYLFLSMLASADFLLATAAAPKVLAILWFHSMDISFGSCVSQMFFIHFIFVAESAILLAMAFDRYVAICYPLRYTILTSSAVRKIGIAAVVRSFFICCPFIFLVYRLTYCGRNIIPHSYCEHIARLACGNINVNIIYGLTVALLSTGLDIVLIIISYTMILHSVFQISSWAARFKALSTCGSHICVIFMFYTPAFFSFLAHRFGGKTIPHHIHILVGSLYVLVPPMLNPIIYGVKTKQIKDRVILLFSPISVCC
How it was run: as §1

OR56A4 (Homo sapiens) = molecular target: T17, OR56A4 (Homo sapiens) (UniProt Q8NGH8)
T17 sequence (whole entry): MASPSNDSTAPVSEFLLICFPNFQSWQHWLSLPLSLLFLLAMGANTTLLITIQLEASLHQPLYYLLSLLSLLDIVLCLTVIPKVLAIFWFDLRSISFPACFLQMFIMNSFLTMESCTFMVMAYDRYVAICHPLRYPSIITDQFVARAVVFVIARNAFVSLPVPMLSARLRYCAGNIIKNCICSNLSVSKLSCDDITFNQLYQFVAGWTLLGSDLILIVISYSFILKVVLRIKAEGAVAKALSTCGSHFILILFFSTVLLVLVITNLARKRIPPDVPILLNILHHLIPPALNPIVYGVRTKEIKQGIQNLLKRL
How it was run: as §1

OR5AC1 (Homo sapiens) = OR5AC1 (Homo sapiens) (UniProt P0C628)
Sequence of OR5AC1 (Homo sapiens) (P0C628 whole entry): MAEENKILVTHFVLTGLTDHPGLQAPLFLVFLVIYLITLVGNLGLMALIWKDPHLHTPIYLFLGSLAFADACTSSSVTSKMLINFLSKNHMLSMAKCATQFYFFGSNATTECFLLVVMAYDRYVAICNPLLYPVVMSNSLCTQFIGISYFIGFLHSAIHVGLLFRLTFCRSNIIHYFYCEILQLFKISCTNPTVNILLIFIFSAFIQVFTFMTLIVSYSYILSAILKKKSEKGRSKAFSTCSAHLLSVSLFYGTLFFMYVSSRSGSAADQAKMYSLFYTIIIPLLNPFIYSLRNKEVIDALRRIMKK
How it was run: as §1

OR5AL1 (Homo sapiens) = OR5AL1 (Homo sapiens) (UniProt P0C617)
Sequence of OR5AL1 (Homo sapiens) (P0C617 whole entry): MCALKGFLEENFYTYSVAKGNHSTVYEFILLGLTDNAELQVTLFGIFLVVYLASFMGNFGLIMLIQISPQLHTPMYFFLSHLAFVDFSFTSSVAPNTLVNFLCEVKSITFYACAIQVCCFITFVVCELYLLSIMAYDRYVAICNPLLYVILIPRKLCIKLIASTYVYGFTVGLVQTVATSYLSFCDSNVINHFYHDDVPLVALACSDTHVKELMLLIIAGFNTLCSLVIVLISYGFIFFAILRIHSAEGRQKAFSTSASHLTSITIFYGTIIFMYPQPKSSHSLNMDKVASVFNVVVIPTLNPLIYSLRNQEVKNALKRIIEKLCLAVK
How it was run: as §1

Measured: odorant receptor agonist call

CCC1OC(=O)C(O)=C1C (stereo not drawn)
not listed: OR52Z1P (Homo sapiens) | OR56A4 (Homo sapiens) | OR5AC1 (Homo sapiens) | OR5AL1 (Homo sapiens)
inactive: all other assays above

CC(=O)c1c(C)c([N+](=O)[O-])c(C(C)(C)C)c([N+](=O)[O-])c1C
active: OR5AN1 (Homo sapiens)
not listed: OR5A1 D183N
inactive: all other assays above

C=CC(C)(CCC=C(C)C)OC(C)=O (stereo not drawn)
inactive: OR5AC2 (Homo sapiens)

CC1=NC(C)C(C)S1 (stereo not drawn)
not listed: OR52Z1P (Homo sapiens) | OR56A4 (Homo sapiens) | OR5AC1 (Homo sapiens) | OR5AL1 (Homo sapiens)
inactive: all other assays above

Cc1cnc(C)c(C)n1
not listed: OR52Z1P (Homo sapiens) | OR56A4 (Homo sapiens) | OR5AC1 (Homo sapiens) | OR5AL1 (Homo sapiens)
inactive: all other assays above
